Each structure is given as a SMILES string. Some results are limits rather than exact numbers.

Experiment [1] concerns the target T1, Adrenergic receptor alpha-1 (Rattus norvegicus, UniProt P15823+P23944+P43140).
T1 sequence (P15823 whole entry): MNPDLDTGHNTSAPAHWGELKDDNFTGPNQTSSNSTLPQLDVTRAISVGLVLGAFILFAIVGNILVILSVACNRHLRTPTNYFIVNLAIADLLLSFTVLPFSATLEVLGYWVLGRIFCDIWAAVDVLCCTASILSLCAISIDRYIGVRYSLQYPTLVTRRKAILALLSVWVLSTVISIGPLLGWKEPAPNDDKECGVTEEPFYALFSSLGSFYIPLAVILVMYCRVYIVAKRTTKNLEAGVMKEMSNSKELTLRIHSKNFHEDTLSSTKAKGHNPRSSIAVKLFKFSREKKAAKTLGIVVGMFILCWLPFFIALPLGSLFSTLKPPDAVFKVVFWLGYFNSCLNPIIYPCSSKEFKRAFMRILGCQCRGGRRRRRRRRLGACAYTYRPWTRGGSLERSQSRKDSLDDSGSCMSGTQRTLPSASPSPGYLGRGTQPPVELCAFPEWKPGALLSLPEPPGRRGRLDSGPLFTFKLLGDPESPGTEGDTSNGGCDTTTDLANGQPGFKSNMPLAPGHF
T1 sequence (P23944 whole entry): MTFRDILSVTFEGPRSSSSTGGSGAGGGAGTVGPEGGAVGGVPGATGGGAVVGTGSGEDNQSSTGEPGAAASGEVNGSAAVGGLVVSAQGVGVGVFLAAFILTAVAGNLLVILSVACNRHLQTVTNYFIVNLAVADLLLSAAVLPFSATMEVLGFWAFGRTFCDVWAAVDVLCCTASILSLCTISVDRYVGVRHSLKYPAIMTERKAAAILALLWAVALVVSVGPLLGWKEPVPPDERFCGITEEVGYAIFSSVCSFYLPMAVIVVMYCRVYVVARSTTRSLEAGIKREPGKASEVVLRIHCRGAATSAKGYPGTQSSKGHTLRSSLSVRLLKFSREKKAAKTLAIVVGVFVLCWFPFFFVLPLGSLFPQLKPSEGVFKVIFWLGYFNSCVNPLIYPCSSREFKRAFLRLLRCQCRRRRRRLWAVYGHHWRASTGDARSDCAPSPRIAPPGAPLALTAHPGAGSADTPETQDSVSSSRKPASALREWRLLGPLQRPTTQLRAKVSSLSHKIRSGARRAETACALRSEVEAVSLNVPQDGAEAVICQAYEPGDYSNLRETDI
T1 sequence (P43140 whole entry): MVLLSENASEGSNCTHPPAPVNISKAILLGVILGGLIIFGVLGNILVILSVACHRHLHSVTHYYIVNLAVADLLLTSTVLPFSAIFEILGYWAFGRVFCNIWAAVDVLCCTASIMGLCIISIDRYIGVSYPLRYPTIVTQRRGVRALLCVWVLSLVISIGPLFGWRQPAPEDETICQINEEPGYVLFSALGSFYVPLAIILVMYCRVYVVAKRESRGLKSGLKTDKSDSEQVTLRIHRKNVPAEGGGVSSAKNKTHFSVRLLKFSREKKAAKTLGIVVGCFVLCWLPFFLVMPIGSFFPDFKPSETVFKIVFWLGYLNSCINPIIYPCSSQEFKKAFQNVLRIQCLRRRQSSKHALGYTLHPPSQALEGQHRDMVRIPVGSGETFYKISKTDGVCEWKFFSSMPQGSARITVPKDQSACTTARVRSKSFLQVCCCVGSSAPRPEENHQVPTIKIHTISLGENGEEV
As to the kind of experiment: The compound was tested for binding affinity against Alpha-1 adrenergic receptor from rat using [3H]prazosin as radioligand. Type of experiment: protein assay. A digest of the protocol: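 Rat cortical membranes (Sprague–Dawley, triple-washed; 200 μg protein) incubated with 0.8 nM [3H]prazosin in 140 mM NaCl/5 mM MgCl2/50 mM Tris-HCl pH 7.4, 60 min at room temperature. Nine concentrations in duplicate, 1% DMSO final. Nonspecific binding defined by 10 μM phentolamine.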

Experiment [2] has as its target Glutamate NMDA receptor; Grin1/Grin2c (Rattus norvegicus, UniProt P35439+Q00961). The experiment is described as follows: Antagonistic activity against rat N-methyl-D-aspartate glutamate receptor 1/2C expressed in Xenopus oocytes. Type of experiment: functional, cell-based, Oocyte. The procedure, abridged:
(§1)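 Two-electrode voltage clamp at -70 mV in nominally Ca2+-free Ringer (NaCl 115, KCl 2, BaCl2 1.8, HEPES 5 mM, pH 7.4). Drugs are given by bath perfusion at 7–10 mL/min, with final DMSO 0.1–1%. Inhibition of NMDA responses is measured, and IC50 is fitted from partial 3–5 point concentration–inhibition curves with a free residual minimum. Mean ± SEM, n as reported.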

In experiment [3] the target is T2, Glutamate NMDA receptor; Grin1/Grin2b (Rattus norvegicus, UniProt P35439+Q00960). As to the kind of experiment: Antagonistic activity against rat N-methyl-D-aspartate glutamate receptor 1/2B expressed in Xenopus oocytes. Type of experiment: functional, cell-based, Oocyte. The procedure, abridged: (§2)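 Cloned NR1A/2B receptors in oocytes, recorded by two-electrode voltage clamp at -70 mV in nominally Ca2+-free Ringer (pH 7.4). Drugs are bath perfused, with final DMSO 0.1–1%. IC50 for inhibition of NMDA responses is fitted from partial 3–5 point curves, with the residual fractional response ('min') fixed at 0.15. Mean ± SEM.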
T2 sequence (Q00960 whole entry, other chains not shown, the tested form may be a part): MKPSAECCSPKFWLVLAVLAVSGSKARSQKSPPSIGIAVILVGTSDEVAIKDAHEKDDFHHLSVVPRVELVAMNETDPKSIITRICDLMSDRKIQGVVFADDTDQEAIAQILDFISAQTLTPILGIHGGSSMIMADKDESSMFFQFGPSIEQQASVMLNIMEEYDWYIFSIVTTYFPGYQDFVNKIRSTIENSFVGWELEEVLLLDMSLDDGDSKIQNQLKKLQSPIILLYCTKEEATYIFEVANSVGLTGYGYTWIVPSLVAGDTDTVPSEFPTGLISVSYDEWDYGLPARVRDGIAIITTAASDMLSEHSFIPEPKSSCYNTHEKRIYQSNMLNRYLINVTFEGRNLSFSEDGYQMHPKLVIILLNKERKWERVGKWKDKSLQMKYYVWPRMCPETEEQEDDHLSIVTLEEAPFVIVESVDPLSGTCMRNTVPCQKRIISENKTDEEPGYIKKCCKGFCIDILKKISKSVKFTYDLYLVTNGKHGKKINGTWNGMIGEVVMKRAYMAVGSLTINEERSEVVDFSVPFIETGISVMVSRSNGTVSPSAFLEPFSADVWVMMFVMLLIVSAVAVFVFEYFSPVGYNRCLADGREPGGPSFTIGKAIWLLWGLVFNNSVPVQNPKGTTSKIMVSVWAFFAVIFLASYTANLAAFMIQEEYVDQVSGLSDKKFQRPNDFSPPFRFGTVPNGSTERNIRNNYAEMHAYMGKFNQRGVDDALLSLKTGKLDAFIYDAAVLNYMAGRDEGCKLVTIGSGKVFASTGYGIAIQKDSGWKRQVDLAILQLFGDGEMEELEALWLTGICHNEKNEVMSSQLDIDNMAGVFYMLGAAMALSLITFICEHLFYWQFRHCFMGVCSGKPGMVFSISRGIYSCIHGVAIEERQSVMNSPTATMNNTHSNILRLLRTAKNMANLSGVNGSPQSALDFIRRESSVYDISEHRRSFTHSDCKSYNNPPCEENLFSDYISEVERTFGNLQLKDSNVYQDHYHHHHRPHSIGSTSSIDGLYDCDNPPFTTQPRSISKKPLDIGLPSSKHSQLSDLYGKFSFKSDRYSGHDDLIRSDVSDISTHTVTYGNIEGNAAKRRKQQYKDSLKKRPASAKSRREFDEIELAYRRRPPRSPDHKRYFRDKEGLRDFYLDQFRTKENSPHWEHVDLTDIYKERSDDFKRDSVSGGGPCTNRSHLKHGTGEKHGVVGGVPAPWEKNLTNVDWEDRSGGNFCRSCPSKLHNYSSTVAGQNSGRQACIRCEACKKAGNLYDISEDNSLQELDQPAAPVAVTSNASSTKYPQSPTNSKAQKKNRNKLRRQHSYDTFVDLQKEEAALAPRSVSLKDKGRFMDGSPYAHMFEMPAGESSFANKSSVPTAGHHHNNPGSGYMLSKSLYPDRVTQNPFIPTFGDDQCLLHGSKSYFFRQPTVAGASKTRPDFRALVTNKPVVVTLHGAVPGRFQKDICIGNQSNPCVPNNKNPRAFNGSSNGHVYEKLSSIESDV

Another experiment deals with D(2) dopamine receptor (Rattus norvegicus, UniProt P61169). The experiment is described as follows: Binding affinity against Dopamine receptor D2 from rat using [3H]raclopride as radioligand. The procedure, abridged:
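Washed Sprague–Dawley rat striatal membranes (200 μg protein) incubated with 3 nM [3H]raclopride in 120 mM NaCl/5 mM KCl/50 mM Tris-HCl pH 7.4, 60 min at room temperature. Nine concentrations in duplicate, 1% DMSO final. Nonspecific binding with 300 μM sulpiride.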

In experiment [4] the target is Glutamate NMDA receptor; Grin1/Grin2a (Rattus norvegicus, UniProt P35439+Q00959). The experiment is described as follows: Antagonistic activity against rat N-methyl-D-aspartate glutamate receptor 1/2A, expressed in Xenopus oocytes. Type of experiment: functional, cell-based, Oocyte. A digest of the protocol: as §1
Chain of Glutamate NMDA receptor; Grin1/Grin2a (Q00959 whole entry, other chains not shown): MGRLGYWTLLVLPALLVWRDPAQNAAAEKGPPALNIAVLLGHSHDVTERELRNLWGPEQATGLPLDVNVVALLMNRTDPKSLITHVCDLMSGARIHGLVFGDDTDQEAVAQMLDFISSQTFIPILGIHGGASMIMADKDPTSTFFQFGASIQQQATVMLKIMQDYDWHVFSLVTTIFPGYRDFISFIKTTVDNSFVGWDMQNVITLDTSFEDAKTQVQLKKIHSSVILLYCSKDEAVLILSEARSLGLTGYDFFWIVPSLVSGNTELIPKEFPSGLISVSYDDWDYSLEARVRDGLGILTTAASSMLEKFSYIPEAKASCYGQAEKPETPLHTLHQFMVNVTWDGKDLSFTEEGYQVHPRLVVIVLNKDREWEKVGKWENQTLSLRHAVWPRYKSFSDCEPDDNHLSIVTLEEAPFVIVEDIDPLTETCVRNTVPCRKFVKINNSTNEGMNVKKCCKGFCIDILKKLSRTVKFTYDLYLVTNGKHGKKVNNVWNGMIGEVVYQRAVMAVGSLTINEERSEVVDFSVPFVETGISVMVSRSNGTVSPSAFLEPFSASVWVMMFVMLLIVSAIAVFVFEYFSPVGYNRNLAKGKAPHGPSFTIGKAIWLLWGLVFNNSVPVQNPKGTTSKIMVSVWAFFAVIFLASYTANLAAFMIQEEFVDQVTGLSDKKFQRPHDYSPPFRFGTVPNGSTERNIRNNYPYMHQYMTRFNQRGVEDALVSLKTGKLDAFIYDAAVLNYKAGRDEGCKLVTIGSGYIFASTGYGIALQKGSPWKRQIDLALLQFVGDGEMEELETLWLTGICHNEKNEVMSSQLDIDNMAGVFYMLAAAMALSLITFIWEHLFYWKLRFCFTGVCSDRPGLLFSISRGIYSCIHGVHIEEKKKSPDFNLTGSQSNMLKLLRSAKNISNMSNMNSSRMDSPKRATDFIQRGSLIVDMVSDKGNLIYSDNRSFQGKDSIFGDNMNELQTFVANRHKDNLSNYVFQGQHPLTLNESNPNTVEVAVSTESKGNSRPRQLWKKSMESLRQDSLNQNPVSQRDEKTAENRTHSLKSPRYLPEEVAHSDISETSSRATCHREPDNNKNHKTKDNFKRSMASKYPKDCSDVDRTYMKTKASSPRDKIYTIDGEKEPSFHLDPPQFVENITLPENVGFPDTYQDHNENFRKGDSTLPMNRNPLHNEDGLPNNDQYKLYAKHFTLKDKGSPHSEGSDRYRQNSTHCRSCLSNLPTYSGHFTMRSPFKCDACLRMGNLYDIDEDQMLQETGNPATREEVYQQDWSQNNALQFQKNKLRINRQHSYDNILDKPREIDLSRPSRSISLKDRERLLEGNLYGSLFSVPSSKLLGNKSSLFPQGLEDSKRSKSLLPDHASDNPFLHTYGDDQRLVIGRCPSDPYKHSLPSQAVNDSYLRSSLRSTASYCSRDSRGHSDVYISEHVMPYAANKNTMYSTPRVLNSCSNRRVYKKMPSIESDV
Experiment [5] in a line: Antagonistic activity against rat NR1A/2A receptor, expressed in Xenopus oocytes. As to conditions: Oocyte. It counts as functional, cell-based. A digest of the protocol: as §1
In experiment [6] the target is T2, Glutamate NMDA receptor; Grin1/Grin2b. As to the kind of experiment: Antagonistic activity against rat NR1A/2B receptor expressed in Xenopus oocytes. Type of experiment: functional, cell-based, Oocyte. The procedure, abridged:
as §2

Chain of D(2) dopamine receptor (P61169 whole entry): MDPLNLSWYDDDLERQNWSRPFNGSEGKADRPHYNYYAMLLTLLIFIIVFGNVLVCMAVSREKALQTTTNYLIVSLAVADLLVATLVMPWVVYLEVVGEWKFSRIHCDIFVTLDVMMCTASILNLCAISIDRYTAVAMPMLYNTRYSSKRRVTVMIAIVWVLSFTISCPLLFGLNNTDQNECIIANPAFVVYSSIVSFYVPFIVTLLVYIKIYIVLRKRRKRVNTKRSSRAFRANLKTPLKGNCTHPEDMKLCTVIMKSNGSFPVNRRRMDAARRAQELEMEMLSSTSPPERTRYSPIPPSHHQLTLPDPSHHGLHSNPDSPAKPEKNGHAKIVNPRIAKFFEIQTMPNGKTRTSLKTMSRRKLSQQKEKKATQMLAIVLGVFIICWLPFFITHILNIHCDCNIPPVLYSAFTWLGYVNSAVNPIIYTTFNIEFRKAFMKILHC
Chain of Glutamate NMDA receptor; Grin1/Grin2c (Q00961 whole entry, other chains not shown, the tested form may be a part): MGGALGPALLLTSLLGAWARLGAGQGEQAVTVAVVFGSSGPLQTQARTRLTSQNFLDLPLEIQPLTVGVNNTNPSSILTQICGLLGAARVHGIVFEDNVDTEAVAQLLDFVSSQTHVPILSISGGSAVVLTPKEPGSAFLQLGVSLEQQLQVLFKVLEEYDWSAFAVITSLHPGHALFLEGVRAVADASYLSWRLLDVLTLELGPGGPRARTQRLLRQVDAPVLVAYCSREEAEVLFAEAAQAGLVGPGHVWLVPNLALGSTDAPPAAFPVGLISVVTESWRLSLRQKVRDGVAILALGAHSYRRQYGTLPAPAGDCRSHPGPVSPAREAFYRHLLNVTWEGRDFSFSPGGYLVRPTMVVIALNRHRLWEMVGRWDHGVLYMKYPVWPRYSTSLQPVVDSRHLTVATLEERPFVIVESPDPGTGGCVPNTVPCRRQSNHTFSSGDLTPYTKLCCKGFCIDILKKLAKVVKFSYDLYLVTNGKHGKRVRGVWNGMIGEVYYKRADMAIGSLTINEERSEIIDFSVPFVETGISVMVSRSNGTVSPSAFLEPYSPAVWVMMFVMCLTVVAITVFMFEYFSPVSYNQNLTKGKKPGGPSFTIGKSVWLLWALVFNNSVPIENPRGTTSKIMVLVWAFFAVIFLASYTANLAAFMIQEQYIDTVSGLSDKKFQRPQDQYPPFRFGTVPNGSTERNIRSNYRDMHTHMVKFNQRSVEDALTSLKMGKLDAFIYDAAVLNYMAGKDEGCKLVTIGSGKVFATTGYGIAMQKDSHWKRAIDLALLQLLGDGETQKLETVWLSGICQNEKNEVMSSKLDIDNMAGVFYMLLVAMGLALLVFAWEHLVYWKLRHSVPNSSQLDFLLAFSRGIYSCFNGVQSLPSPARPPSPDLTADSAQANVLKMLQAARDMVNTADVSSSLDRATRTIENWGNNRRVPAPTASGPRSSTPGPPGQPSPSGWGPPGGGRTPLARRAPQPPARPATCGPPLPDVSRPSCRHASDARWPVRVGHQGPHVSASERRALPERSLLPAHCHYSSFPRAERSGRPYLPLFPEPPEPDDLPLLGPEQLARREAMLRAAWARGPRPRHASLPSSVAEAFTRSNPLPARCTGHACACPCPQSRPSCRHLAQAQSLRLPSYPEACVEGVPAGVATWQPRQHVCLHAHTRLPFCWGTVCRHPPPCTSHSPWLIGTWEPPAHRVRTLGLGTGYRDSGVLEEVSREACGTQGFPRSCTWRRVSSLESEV

Take `CS(=O)(=O)Nc1ccc(C#CCN2CCC(Cc3ccccc3)CC2)cc1`: the IC50 in experiment [1] was 2.2 µM; in experiment [2], greater than 100 µM; in experiment [3], 0.15 µM; on D(2) dopamine receptor, 12 µM; in experiment [4], greater than 100 µM.

Consider `C(#Cc1ccccc1)CCN1CCC(Cc2ccccc2)CC1`, for which the results for the IC50 in experiment [5] and in experiment [6] were greater than 100 µM and 4.7 µM, respectively.

In the case of `CS(=O)(=O)Nc1ccc(C#CCCN2CCC(Cc3ccccc3)CC2)cc1`, the IC50 in experiment [1] is 1.2 µM; in experiment [2] it was greater than 100 µM; in experiment [3], 0.24 µM; at D(2) dopamine receptor, 0.2 µM; in experiment [4], greater than 100 µM.

These data come from ChEMBL document CHEMBL1132273, “Subtype-selective N-methyl-D-aspartate receptor antagonists: synthesis and biological evaluation of 1-(arylalkynyl)-4-benzylpiperidines” (J Med Chem, 1999).
